≈ marks a conversion by molar mass, not a printed value. Calls of active or inactive are those of the source. The calls are words filed in the database; no cut-off is given here.
Legend:
[1] = test system: Jurkat; assay: Antiproliferative activity against human Jurkat T cells assessed as DNA content after 72 hrs by Hoechst 33258 dye based fluorometric method; type: functional, cell-based
Procedure, shortened: (§1)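 Jurkat T cells grown in X-VIVO 15 with 10% FBS and antibiotic-antimycotic at 37 °C, 5% CO2, passages 5–10, mycoplasma-free, STR-authenticated. IC50 came from nonlinear regression, mean ± SE of three experiments. Uridine, where added, was at 100 μM.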

[2] = test system: Jurkat; assay: Antiproliferative activity against human Jurkat T cells assessed as DNA content up to 100 uM after 72 hrs in presence of exogenous uridine by Hoechst 33258 dye based fluorometric method; type: functional, cell-based; procedure, shortened: as §1
[3] = test system: PBMC; assay: Immunosuppressive activity against human PBMC assessed as inhibition of PHA-stimulated cell proliferation preincubated for 2 hrs followed by PHA stimulation for 72 hrs by BrdU incorporation assay; type: functional, cell-based
[4] = Solubility in pH 7.4 PBS buffer at 1 mg after 24 hrs by HPLC-UV method; type: physicochemical
[5] = Stability in human Jurkat cells assessed as parent compound remaining at 100 uM after 72 hrs by HPLC-UV method; type: ADME, cell-based; conditions: read-out: Stability
[6] = Selectivity index, ratio of compound concentration required to induce up to 30% cell death in human Jurkat T cells to IC50 for antiproliferative activity against human Jurkat T cells; type: functional
Procedure, shortened: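 Ratio of two Jurkat T-cell readouts, both after 72 h compound or DMSO exposure of 5×10^3 cells/well. The numerator is the concentration causing ≥30% cytotoxicity by CellTox green (0.001–100 μM). Cells were grown in X-VIVO 15 with 10% FBS; three independent experiments.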

[7] = test system: Jurkat; assay: Cytotoxicity against human Jurkat T cells assessed as compound concentration required to induce up to 30% cell death after 72 hrs by CellTox green assay
[8] = Solubility in pH 7.4 PBS buffer with 1% DMSO at 1 mg after 24 hrs by HPLC-UV method; type: physicochemical
[9] = Solubility in human Jurkat cell growing medium with 1% DMSO at 1 mg after 24 hrs by HPLC-UV method; type: physicochemical
[10] = test system: Jurkat; assay: Antiproliferative activity against human Jurkat T cells assessed as DNA content up to 200 uM after 72 hrs in presence of exogenous uridine by Hoechst 33258 dye based fluorometric method; type: functional, cell-based
Procedure, shortened: as §1, with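 “STR-authenticated. 5×10^3 cells were exposed to 0.001–200 μM compound or DMSO vehicle for 72 h, lysed in 0.02% SDS/SSC, and stained with Hoechst 33258 (ex 355/em 460 nm).” for “STR-authenticated.”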

| IC50 [1] [µM] | remaining at 72 h, 100 µM [5] [%] | Compound | Activity [2] | IC50 [3] [µM] | solubility at 24 h [4] [µM] | Selectivity Index [6] | Activity [7] [µM] | solubility at 24 h [8] [µM] | solubility at 24 h [9] [µM] | Activity [10] |
| --- | --- | --- | --- | --- | --- | --- | --- | --- | --- | --- |
| 7.13 | – | O=C(Nc1c(F)c(F)c(-c2ccccc2)c(F)c1F)c1nn(CC2CC2)nc1O | – | – | – | – | 11 | – | – | – |
| 13.3 | – | Cn1nc(O)c(C(=O)Nc2c(F)cc(-c3ccccc3)cc2F)n1 | – | – | – | – | 49.3 | – | – | – |
| 0.93 | 98 | Cc1c(-c2ccc(-c3ccccc3F)cc2)nc2ccc(F)cc2c1C(=O)O [BREQUINAR] | inactive | 4.3 | 359 (≈ 135 µg/mL) | – | 45 | – | – | – |
| 59.7 | – | O=C(Nc1c(F)c(F)c(-c2ccccc2)c(F)c1F)c1no[nH]c1=O | – | – | – | – | > 100 | – | – | – |
| – | 101 | C/C(O)=C(\C#N)C(=O)Nc1ccc(C(F)(F)F)cc1 [TERIFLUNOMIDE] | – | 54.3 | – | – | 53 | – | – | inactive |
| 5.82 | 99 | Cn1nnc(O)c1C(=O)Nc1c(F)c(F)c(-c2ccccc2)c(F)c1F | – | – | 48 (≈ 17.6 µg/mL) | – | 8.3 | – | – | – |
| 2.5 | – | O=C(Nc1c(F)c(F)c(-c2cccc(OC(F)(F)F)c2)c(F)c1F)c1nsnc1O | – | – | – | – | 5.2 | – | – | – |
| 3.22 | – | O=C(Nc1c(F)c(F)c(-c2ccccc2)c(F)c1F)c1c(O)nnn1CC1CC1 | – | – | – | – | 6 | – | – | – |
| 68.3 | – | O=C(Nc1c(F)c(F)c(-c2cccc(OC(F)(F)F)c2)c(F)c1F)c1no[nH]c1=O | – | – | – | – | > 100 | – | – | – |
| 35.7 | – | Cn1nc(O)c(C(=O)Nc2ccc(-c3ccccc3)cc2F)n1 | – | – | – | – | 56.8 | – | – | – |

| Compound | IC50 [1] [µM] | remaining at 72 h, 100 µM [5] [%] | Activity [2] | IC50 [3] [µM] | solubility at 24 h [4] [µM] | Selectivity Index [6] | Activity [7] [µM] | solubility at 24 h [8] [µM] | solubility at 24 h [9] [µM] | Activity [10] |
| --- | --- | --- | --- | --- | --- | --- | --- | --- | --- | --- |
| O=C(Nc1c(F)c(F)c(-c2ccccc2)c(F)c1F)c1nsnc1O | 1.04 | 80 | inactive | 6.2 | 1690 (≈ 626 µg/mL) | 70 | 78 | – | – | – |
| Cc1c(C(=O)Nc2c(F)c(F)c(-c3ccccc3)c(F)c2F)c(O)nn1C | 2.22 | 94 | inactive | 10.7 | < 0.1 | 70 | 82 | 7 (≈ 2.66 µg/mL) | > 100 | – |
